GSTO1 counter: GSTO1 inhibition, counter-screen for RBBP9 inhibitors. hit rate 1.1% among 300,000. P78417. recombinant GSTO1, activity-based probe fluorescence polarization. inhibition, % at 5.96 µM;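 active means inhibition above the campaign mean inhibition plus 3 SD, cut at about 35% in these data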;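 further: 0% = GSTO1-1 with DMSO and 100% = wells lacking GSTO1-1 enzyme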
PRMT1 inh: inhibitors of human PRMT1; Q99873; recombinant PRMT1, activity-based probe fluorescence polarization; inhibition, % at 2.79 µM; hit rate 1.3% among 370,000;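 active means inhibition above about 21% made by adding two undisclosed values, limit read from the data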
RBBP9 inh: human RBBP9 hydrolase inhibition | O75884 | recombinant RBBP9, FP-Rh probe fluorescence polarization | inhibition, % at 7.94 µM | hit rate 0.2% among 220,000;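 active means inhibition above the campaign mean of all tested compounds plus 3 SD, cut at about 14% in these data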;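 further: plate controls were DMSO wells with RBBP9 for no effect and wells lacking RBBP9 protein for full effect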
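system = RBBP9 protein | input = RBBP9 at 2.5 µM in dispensed solution, before mixing | measured by = fluorescence polarization (mP), excitation 525 nm, emission 598 nm | incubation = enzyme-compound preincubation 30 min, then probe labeling 45 min, 25 °C | buffer or medium = Tris-NaCl-Pluronic buffer, pH 8.0 | compound = single dose 7.94 µM | also added = FP-Rh probe, 375 nM dispensing solution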
PAD4 FP inh: blocks human protein arginine deiminase 4. Q9UM07. recombinant PAD4, RCA probe fluorescence polarization. inhibition, % at 6.36 µM. hit rate 0.41% among 330,000;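 active means percent inhibition above a cutoff equal to the mean of all tested compounds plus 3 SD, cut at about 15% in these data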;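 further: 0% = PAD4 with RCA probe and DMSO and 100% = probe without PAD4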
PME-1 primary: blocks human protein phosphatase methylesterase 1; inhibition, % at 5.9 µM; hit rate 0.53% among 320,000; recombinant PME-1, FP-Rh probe fluorescence polarization; Q9Y570;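 active means inhibition above the campaign mean of all compounds plus 3 SD, cut at about 26% in these data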;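 further: competitive labeling of PME-1 active site by serine hydrolase directed probe; 0% = PME-1 with DMSO and 100% = wells lacking PME-1 enzyme; inhibitors block probe labeling so polarization falls and inhibition rises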
Target sequence (Q9Y570 whole entry, looked up): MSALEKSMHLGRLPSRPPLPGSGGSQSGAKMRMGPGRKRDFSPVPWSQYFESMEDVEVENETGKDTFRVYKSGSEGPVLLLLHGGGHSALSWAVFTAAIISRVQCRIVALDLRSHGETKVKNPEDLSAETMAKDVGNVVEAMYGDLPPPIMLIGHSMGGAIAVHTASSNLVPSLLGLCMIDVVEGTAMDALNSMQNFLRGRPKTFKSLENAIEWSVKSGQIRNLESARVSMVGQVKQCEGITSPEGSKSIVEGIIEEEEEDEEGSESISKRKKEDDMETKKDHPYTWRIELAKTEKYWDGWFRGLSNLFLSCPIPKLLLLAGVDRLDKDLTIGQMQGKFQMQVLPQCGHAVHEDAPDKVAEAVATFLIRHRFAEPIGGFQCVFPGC
Fam108B counter: blocks mouse Fam108B hydrolase in RBBP9 counter-screen. recombinant Fam108B, FP-Rh probe fluorescence polarization. inhibition, % at 9.51 µM. hit rate 0.33% among 300,000;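 active means inhibition above the screen mean inhibition plus 3 SD, computed separately per campaign, cut at about 18% in these data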;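 further: inhibitors lower polarization as less probe binds the enzyme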
PAD4 confirm: confirmation of human PAD4 inhibitors; hit rate 28% among 1,200; AID 488796; inhibition, % at 6.36 µM; shares compounds with PAD4 FP inh; recombinant PAD4, RCA probe fluorescence polarization;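 active means mean inhibition across replicates above the hit cutoff set by the earlier primary screen, cut at about 15% in these data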;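 further: inhibitors block active-site labeling by the probe so polarization falls; 0% = PAD4 with probe and DMSO and 100% = probe without PAD4 enzyme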
PRMT1 confirm: confirmation of human PRMT1 inhibitors. hit rate 42% among 3,300. inhibition, % at 2.79 µM. shares compounds with PRMT1 inh. recombinant His-PRMT1, activity-based probe fluorescence polarization;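 active means mean inhibition across replicates above the hit cutoff derived for the earlier primary screen, cut at about 22% in these data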
The depositor's hits bear a star; · = not tested or not shown. The list is not random: actives were taken first. Their share in the collection is about 2.3%.

SMILES	GSTO1 counter	PRMT1 inh	RBBP9 inh	PAD4 FP inh	PME-1 primary	Fam108B counter	PRMT1 confirm	others
Cc1cc2c(cc1C)/C(=C\C(N)=O)NC(C)(C)C2	10	26*	-2	-4	0	-2	34*
Nc1nc(C(F)(F)F)cc(=O)[nH]1	4	-3	-7	-2	-2	1	·
CCOC(=O)c1ccc(N2C(=O)CC(Sc3nnc(C)s3)C2=O)cc1 (stereo not drawn)	0	72*	-12	-7	-2	-6	76*
Cc1c(C#N)c(N)nc2c3c(sc12)NC(=O)CC3c1ccc(Cl)cc1 (stereo not drawn)	5	0	8	-1	0	-2	·
COc1ccccc1-n1c(SC)nc(O)cc1=O	1	25*	-2	-2	-5	0	5
Cc1c(C2Nc3ccccc3NC3=C2C(=O)CC(C)(C)C3)cnn1C (stereo not drawn)	6	27*	-4	1	1	-2	0
COc1ccc2c(c1)SC1=NCCS(=O)(=O)N12	6	-1	3	-3	3	-1	·
CC(=O)Oc1cc2c(cc1OC(C)=O)C(=O)CCCC2	·	1	·	·	·	·	·
COc1ccccc1NS(=O)(=O)c1cc(NC(=O)C(C)(C)C)ccc1N1CCOCC1	-9	-2	·	-1	-2	-9	·
CS/C(=N\S(=O)(=O)c1cccs1)NC(=O)CSc1nc2ccccc2s1	-26	28*	-7	18*	0	11	33*	PAD4 confirm=7
O=C(NC(=S)NC1CCSC1=O)c1ccccc1 (stereo not drawn)	3	30*	-6	0	4	3	9
NC(=O)c1sc2nc3c(c(-c4cccs4)c2c1N)CCCC3	·	·	-3	·	·	·	·
Cn1c2c(c(=O)n(C)c1=O)C(c1cc3c(cc1Br)OCO3)CC(=O)N2 (stereo not drawn)	4	-2	-10	1	-12	0	·
O=C(CSC1=NCCN1)C1COc2ccccc2O1 (stereo not drawn)	1	34*	5	-2	-2	4	42*
CC(=O)NC1C(=O)N=C(SCC(=O)Nc2c(C)cccc2C)NC1=O (stereo not drawn)	-2	42*	3	-1	0	-1	15
CCSc1nnc(NC(=O)CN(C)S(=O)(=O)c2ccc(F)cc2)s1	2	2	-2	-5	-1	-6	·
CNc1ccc(Br)cc(C(=O)/C=C/c2ccc(OC)cc2)c1=O	28	44*	2	-4	13	10	39*
CC(=O)c1nc(N2C(=O)CC(Cc3cccc(C)c3)C2=O)sc1C (stereo not drawn)	6	0	-9	-1	2	-1	·
NC(=O)C1CCN(C2CC(=O)N(Cc3cccs3)C2=O)CC1 (stereo not drawn)	4	74*	-10	-4	-10	-1	0
CN1CC=C2C(C#N)=C(N)C(C#N)(C#N)C(Cc3ccccc3)C2C1 (stereo not drawn)	4	45*	-2	4	2	2	11
COc1cc(CNc2cccc3[nH]c(C(F)(F)F)nc23)cc(OC)c1	10	3	·	-9	4	11	·
COc1cc(/C=N/NC(N)=O)cc(Br)c1OCc1ccccc1C	2	-3	-3	-3	-6	3	·
COc1ccc(C2=CC(c3ccco3)n3ncnc3N2)cc1 (stereo not drawn)	·	·	-2	·	·	·	·
O=C(O)c1ccccc1C1=Nc2ccc(O)cc2Oc2cc(O)ccc21	17	47*	0	26*	17	18	65*	PAD4 confirm=35*
COc1ccc(C2SCCN2C(=S)Nc2ccc(Cl)cc2)cc1 (stereo not drawn)	3	66*	4	2	7	2	9
S=c1[nH]nc(-c2ccco2)n1/N=C/c1ccc(Cl)cc1	-8	25*	-1	3	10	3	20
COc1ccc(S(=O)(=O)N(C(C)=O)c2ccc3oc(=O)sc3c2)cc1	32	94*	14	22*	-3	1	64*	PAD4 confirm=7

Compound activity as filed in PubChem BioAssay.
